Most compounds without a hit are left out; they make up all but 4% or so of the library.
CHOP UPR activ = activators of apoptotic CHOP UPR arm, primary screen, cell-based, CHO-CHOP luciferase reporter, luminescence, uHTS. 330,000 tested, 0.34% active. activation, % at 10 µM. UPR activation; percent of tunicamycin response over DMSO baseline;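 active = at 10 µM dose, activation of 40% or more, normalized to positive control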
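Test system: CHO CHOP reporter cells. Input: 500 CHO-CHOP cells per well. Medium: F12 with 10% FBS. Technique: luciferase luminescence. Measure: percent activation relative to tunicamycin control. Dosing: 10 µM compound, 0.5% DMSO. Timing: 16-18 h cell attachment, then 6 h compound exposure, 37 °C.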
UPR XBP1 act = activators of adaptive XBP1 UPR arm, primary screen, cell-based, CHO-XBP1 luciferase reporter, luminescence, uHTS; IRE1-XBP1 UPR activation; percent of tunicamycin response, DMSO as zero; activation, % at 20 µM; 330,000 tested, 0.33% active; AID 463104, 2010;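 active = versus positive control, 20 µM dose yields 30% or more activation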
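Material: CHO cell line with stable XBP1 luciferase reporter; schedule: 16-18 h cell attachment at 37 °C, then 6 h compound exposure; signal: glow luminescence from Steady-Glo reagent; medium: serum-containing F12 medium, 10% FBS; benchmarks: tunicamycin 10 µg/mL and vehicle-only wells; read-out: percent activation relative to tunicamycin reference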
ABHD5 PLIN5 PPI = ABHD5-PLIN5 interaction inhibitors, primary screen, cell lysate, split luciferase complementation, luminescence; Split G. princeps luciferase complementation, 4 h; 360,000 tested, 0.78% active; inhibition, % at 4 µM;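 active = inhibition above the mean inhibition across every tested compound plus 3 SD, cut at about 22% in these data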
Mdm2-MdmX inh = inhibitors of human Mdm2-MdmX association, primary screen, cell-based, luminescence, split luciferase, SaOS-2, uHTS; SaOS-2 split-luciferase Mdm2/MdmX complementation; Protein Mdm4 (Homo sapiens) + E3 ubiquitin-protein ligase Mdm2 (Homo sapiens), …; 330,000 tested, 3% active; inhibition, % at 8 µM;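 active = inhibition of at least 50% at 8 µM in the primary screen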
Target sequence (O15151 whole entry, looked up): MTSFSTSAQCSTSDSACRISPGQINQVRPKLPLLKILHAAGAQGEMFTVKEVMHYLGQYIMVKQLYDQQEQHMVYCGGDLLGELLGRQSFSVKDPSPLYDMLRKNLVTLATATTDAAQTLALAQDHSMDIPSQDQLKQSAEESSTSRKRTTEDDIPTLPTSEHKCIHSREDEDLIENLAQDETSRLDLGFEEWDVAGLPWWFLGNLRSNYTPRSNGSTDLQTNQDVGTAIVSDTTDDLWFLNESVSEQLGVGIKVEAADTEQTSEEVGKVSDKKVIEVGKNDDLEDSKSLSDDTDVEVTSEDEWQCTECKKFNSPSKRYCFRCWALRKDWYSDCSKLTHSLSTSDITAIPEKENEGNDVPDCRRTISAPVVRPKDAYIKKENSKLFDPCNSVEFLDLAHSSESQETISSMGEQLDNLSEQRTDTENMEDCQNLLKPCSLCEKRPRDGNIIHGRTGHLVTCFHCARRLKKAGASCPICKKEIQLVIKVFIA
Target sequence (Q00987 whole entry, looked up): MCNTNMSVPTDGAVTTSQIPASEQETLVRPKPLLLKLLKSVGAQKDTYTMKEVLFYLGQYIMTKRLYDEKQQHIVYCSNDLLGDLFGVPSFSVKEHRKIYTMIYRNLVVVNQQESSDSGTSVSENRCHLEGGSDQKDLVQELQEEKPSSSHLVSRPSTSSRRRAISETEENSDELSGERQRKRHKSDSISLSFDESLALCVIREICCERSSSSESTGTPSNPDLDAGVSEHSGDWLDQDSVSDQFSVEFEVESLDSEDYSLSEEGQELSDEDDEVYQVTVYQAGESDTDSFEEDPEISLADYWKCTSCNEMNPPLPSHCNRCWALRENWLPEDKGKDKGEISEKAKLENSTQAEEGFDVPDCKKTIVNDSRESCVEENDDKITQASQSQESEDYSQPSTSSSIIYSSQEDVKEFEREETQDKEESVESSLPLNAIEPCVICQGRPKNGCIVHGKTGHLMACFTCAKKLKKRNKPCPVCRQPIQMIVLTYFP
Exocytosis inh = LAMP-1 surface exposure blockers, TALL-104 cells – cell-based, flow cytometry, MLPCN library, primary screen. TALL-104 LAMP-1 surface exposure; cells stimulated with thapsigargin and PMA. inhibition, % at 10 µM. 360,000 tested, 0.66% active. AID 651702, 2012;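 active = inhibition above about 55%, limit read from the data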
Mdm2-MdmX conf = Mdm2-MdmX complex disruptors, retested hits, confirmation, luminescence, single concentration. 10,000 tested, 55% active. inhibition, % at 8 µM. shares compounds with Mdm2-MdmX inh. Mdm2-MdmX binding, luminescent assay. AID 489028, 2010; in the data active = inhibition above about 40%
Full FLuc ctr = full-length luciferase signal inhibition, confirmation, counter-screen for Mdm2/MdmX interaction inhibitor project, cell-based, single concentration, SaOS-2; inhibition, % at 8 µM; SaOS-2 full-length luciferase counterscreen, luminescence; shares compounds with Mdm2-MdmX inh; 6,200 tested, 77% active;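 active = mean inhibition at 8 µM reaching about 37%, which flags the compound as non-specific, limit read from the data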;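 also: p53-null SaOS-2 cells with luciferase driven by a doxycycline-inducible promoter; compound on cells about two nights before reading with doxycycline added after day one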
Numbers stand for hits; - = inactive; . = no result given.

SMILES | CHOP UPR activ | UPR XBP1 act | ABHD5 PLIN5 PPI | Mdm2-MdmX inh | Exocytosis inh | Mdm2-MdmX conf | Full FLuc ctr
O=C(NNC(=O)C1CCN(S(=O)(=O)c2ccc(Cl)cc2)CC1)c1ccccc1O | - | - | - | 56 | - | 59 | 46
CN(C)c1ccc(Sc2nnc(NC(=O)Nc3ccc(Cl)cc3Cl)s2)cc1 | - | - | - | 79 | - | - | .
CCN1C(=O)c2cccc3c(S(=O)(=O)Nc4ncccc4C)ccc1c23 | - | - | - | 51 | - | - | .
CCOc1ccc(C2/C(=C(/O)c3ccc4c(c3)CC(C)O4)C(=O)C(=O)N2CC2CCCO2)cc1 (stereo not given) | - | - | - | - | - | . | .
COc1ccc(/C=C/c2nc(N)nc(-c3ccccc3O)n2)cc1OC | - | - | - | 61 | - | 44 | 84
CCN1C(=O)N[C@H](c2ccc(Br)cc2)C(C(=O)OC)=C1C | - | - | - | - | - | . | .
COc1ccc(N=C2S/C(=C\c3ccc(Cl)c([N+](=O)[O-])c3)C(=O)N2CCN(C)C)cc1 | - | - | - | 100.1 | 72.8 | 67.0 | -
N#CC1(NC(=O)COC(=O)c2ccccc2[N+](=O)[O-])CCCCC1 | - | - | - | - | - | . | .
CCOC(=O)/C(C#N)=C(/C)c1ccc(OC)cc1 | - | - | - | - | - | . | .
CCn1nc(C(=O)Nc2nc(-c3ccccn3)cs2)c2ccccc2c1=O | - | - | - | - | - | . | .
Cc1ccccc1N(Cc1cc(=O)[nH]c2ccccc12)C(=O)CCl | - | - | - | 96 | - | 73 | 58
NC(=O)CSc1nc(C23CC4CC(CC(C4)C2)C3)nc2ccccc12 | - | - | - | 60 | - | - | 45
O=C(C1CCN(S(=O)(=O)c2ccc3c(c2)OCCO3)CC1)N1CCc2ccccc21 | - | - | - | - | - | . | .
CCOC(=O)CCC(=O)Nc1ncnc2c1C(c1ccccc1)c1c(ccc3ccccc13)O2 (stereo not given) | - | - | - | - | - | . | .
Cc1ccc(-n2nnnc2SCC(=O)Nc2ccc3c(c2)COC3=O)cc1C | - | - | - | 51 | - | - | .
CCOc1cc(/C=N/NC(=O)Cc2ccc(C(F)(F)F)cc2[N+](=O)[O-])c(Br)cc1OC | - | - | - | 77 | - | 55 | -
N#Cc1c(-c2ccccc2)cc(-c2ccc(O)cc2)nc1N | - | - | - | - | - | . | .
Cc1ccn2c(NC3CCCCC3)c(-c3cccc(SC4CCCCC4)c3)nc2c1 | - | - | - | 91.4 | - | - | .
COc1ccc(C(=O)Nc2ccc3nc(N4CCN(C)CC4)cc(C)c3c2)c(OC)c1 | - | - | - | - | - | . | .
CC1CC(C)CN(C(=O)COC(=O)CCC(=O)c2cccs2)C1 (stereo not given) | - | - | - | - | - | . | .
COc1nc(Nc2nc3ccccc3c(=O)[nH]2)nc2ccc(C)cc12 | - | - | - | 65.5 | - | 42.8 | 75.8
CC(=O)OC1C(OC(C)=O)C2C(C)CC3OC(=O)C(C)C3CC2(C)C1OC(C)=O (stereo not given) | . | . | - | . | - | . | .
COC(=O)c1ccc2nc(Nc3nc4c(F)cc(F)cc4s3)sc2c1 | - | - | - | 87.9 | - | - | .
Cc1ccc(C(c2ccc(C)o2)c2cccc([N+](=O)[O-])c2O)o1 | - | - | - | - | - | . | .
CC(=O)Nc1ccc(NC(=O)C(C)OC(=O)c2cc(S(=O)(=O)N3CCOCC3)ccc2Cl)cc1 (stereo not given) | - | - | - | - | - | . | .
SMILES | CHOP UPR activ | UPR XBP1 act | ABHD5 PLIN5 PPI | Mdm2-MdmX inh | Exocytosis inh | Mdm2-MdmX conf | Full FLuc ctr
COc1ccc(-c2cc3c(=O)n(CC(=O)NCc4ccc(C)cc4)ncn3n2)cc1 | - | - | - | 95 | - | - | .
O=c1cnnc(N/N=C/c2ccccn2)[nH]1 | - | - | - | 82 | - | 88 | 53
COc1ccc(CN(C)C(=O)CNC(=O)c2ccc3ccccc3c2)c(OC)c1 | - | - | - | - | - | . | .
CC(C)(C)c1ccc(CS(=O)(=O)CC2(O)CCN(C(=O)c3cccc(C(F)(F)F)c3)CC2)cc1 | - | - | - | 61.4 | - | - | .
O=C(CNC(=O)c1ccc(Cl)cc1Cl)OC1CCCCC1=O (stereo not given) | - | - | - | - | - | . | .
CC[C@@]1(C(=O)OC)N[C@H](CN(C)C(=O)Nc2ccccc2)[C@@H]2C(=O)N(Cc3ccccc3)C(=O)[C@@H]21 | - | - | - | - | - | . | .
CC1CN(c2nc(-c3ccc(Br)cc3)nnc2-c2ccccc2)CC(C)N1 (stereo not given) | - | - | - | 81 | - | 54 | 52
Cc1ccc(N2C(=O)C3C4C=CC(CNC(=S)Nc5ccc(Cl)cc5)(O4)C3C2=O)cc1 (stereo not given) | - | - | - | - | - | . | .
CCN1C(=O)/C(=C/c2nc3ccccc3c(=O)[nH]2)c2ccccc21 | . | . | - | . | - | . | .
CC(C)(C)OC(=O)N1Cc2cc3ccccc3nc2C1 | . | . | - | . | - | . | .
CC(NC(=O)/C(C#N)=C/c1ccco1)c1ccccc1 (stereo not given) | - | - | - | - | - | . | .
CCCc1nc2oc3c(NCCN(C)C)ncnc3c2c2c1CCCC2 | - | - | - | 56 | - | 60 | 38
c1ccc(Cc2nc3ccccc3[nH]2)cc1 | - | - | - | - | - | . | .
CCOC(=O)c1sc(NC(=O)Nc2ccc(F)cc2)nc1C | - | - | - | - | - | . | .
Cc1ccc(S(=O)(=O)N2CCN(C(=O)COC(=O)c3ccccc3Cl)CC2)c(C)c1 | - | - | - | - | - | . | .
COc1ccc(CN(C)C(=O)c2cc(-c3ccccc3)nc3ccc(C)cc23)c(OC)c1OC | - | - | - | 65.2 | - | - | .
Nc1nc(CCl)nc(Nc2cccc3ccccc23)n1 | - | - | - | 97.4 | - | 98.3 | 61.0

Compound activity: PubChem BioAssay, several laboratories
